Data as given in publication PMC3056322 (Journal of the American Chemical Society, 2010).
Each block holds one molecule with its values, some of them ahead of it. Non-standard residues stand in square brackets, D forms with d. Residues, ends and D or L forms follow the SMILES beside them. pS = N[C@@H](COP(=O)(O)O)C(=O)O

Experiments:
[1] = target: T1, Pin1-PPIase (truncated human Pin1 construct omitting the WW domain) (Homo sapiens, UniProt Q13526); test: 15N–1H chemical shift perturbation ligand titration; type: binding
How it was run: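 Pin1-PPIase was titrated with the test compound, and the protein's amide 15N–1H chemical shift perturbations were followed. Kd was obtained by fitting the resulting binding isotherms.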

[2] = target: T1, Pin1-PPIase (truncated human Pin1 construct omitting the WW domain); test: 2-D 1H–1H EXSY of cis–trans isomerization with Pin1-PPIase; type: biochemical; details: 1H–1H EXSY of attached P4 Hδ protons
How it was run: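 2-D 1H–1H EXSY was run on an acetylated, amidated phospho-Ser-Pro pentapeptide substrate with Pin1-PPIase. Enzyme levels relative to ligand were raised up to 20%. Cis–trans exchange rate and cis population were taken from the EXSY data.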

[3] = target: T1, Pin1-PPIase (truncated human Pin1 construct omitting the WW domain); test: Natural abundance 13C CPMG relaxation dispersion of ligand with Pin1-PPIase; type: binding
[4] = target: T2, trans-locked alkene isostere inhibitor (also: pSer-Pro amide replaced by (E)CH=C alkene isostere); test: NMR chemical shift titration
T2 chain: Ac-FF[pS]PR-NH2

[5] = target: T3, FFpSPR substrate phosphopeptide (SMILES CC(=O)N[C@@H](Cc1ccccc1)C(=O)N[C@@H](Cc1ccccc1)C(=O)N[C@@H](COP(=O)(O)O)C(=O)N1CCC[C@H]1C(=O)N[C@@H](CCCNC(=N)N)C(N)=O); test: NMR chemical shift titration
T3 chain: Ac-FF[pS]PR-NH2

[6] = target: T4, cis-locked alkene isostere inhibitor (also: pSer-Pro amide replaced by (Z)CH=C alkene isostere); test: NMR chemical shift titration
T4 chain: Ac-FF[pS]PR-NH2

[7] = side-chain P4-Cδ, 1% Pin1-PPIase, two-state fit

T1 sequence (Q13526 50-163 limits assumed): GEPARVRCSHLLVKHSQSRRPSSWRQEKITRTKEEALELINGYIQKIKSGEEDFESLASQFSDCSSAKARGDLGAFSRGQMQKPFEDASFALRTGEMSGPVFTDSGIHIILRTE

- Kd [1]: 203 ± 46 µM
- pCIS ([2]; cis population): 12 ± 2%
- kex,CIS/TRANS ([2]; cis–trans isomerization): 87 ± 4 s⁻¹
- kex ([3]; P4-Cα and F1-Cα, 1% Pin1-PPIase): 200 to 800 s⁻¹
- C-terminal R5-Cα dispersion ([3]; R5-Cα, 1% Pin1-PPIase): strong dispersion
- kex [3, 7]: 85 ± 9 s⁻¹
- pminor [3, 7]: 17 ± 4%
- 13C dispersion at lower temperature ([3]; with Pin1-PPIase, lower temperature): decrease in FFpSPR dispersion
Molecule: CC(=O)N[C@@H](Cc1ccccc1)C(=O)N[C@@H](Cc1ccccc1)C(=O)N[C@@H](COP(=O)(O)O)C(=O)N1CCC[C@H]1C(=O)N[C@@H](CCCNC(=N)N)C(N)=O [FFpSPR, Ac-Phe-Phe-pSer-Pro-Arg-NH2] (Ac-FF[pS]PR-NH2)

- Kd [4]: 78 µM
- Kd [5]: 203 µM
- Kd [6]: 7 µM
B1: Pin1 PPIase domain (protein)
chain: PARVRCSHLLVKHSQSRRPSSWRQEKITRTKEEALELINGYIQKIKSGEEDFESLASQFSDCSSAKARGDLGAFSRGQMQKPFEDASFALRTGEMSGPVFTDSGIHIILRTE
